M4 antag: CHRM4 antagonism in calcium assay. P08173. CHO-hM4 cells, ACh EC80, Fluo-8 calcium fluorescence. inhibition, % at 3 µM. 0.73% of 360,000 active;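 active means inhibition above its plate's cutoff, the mean inhibition of sample wells plus 3 SD, cut at about 27% in these data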;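 further: 0% = acetylcholine EC80 with DMSO and 100% = DMSO without agonist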
CHRM5 antagonist: blocks acetylcholine activation of human M5 receptor. 0.59% of 360,000 active. AID 624040. CHO-hM5 cells, Fluo-8 calcium fluorescence, ACh EC80. inhibition, % at 3 µM. P08912;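 active means inhibition above a per-plate cutoff, the mean of that plate's test compounds plus 3 SD, cut at about 27% in these data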;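 further: 0% = acetylcholine EC80 with DMSO and 100% = DMSO without agonist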
Target sequence (P08912 whole entry, looked up): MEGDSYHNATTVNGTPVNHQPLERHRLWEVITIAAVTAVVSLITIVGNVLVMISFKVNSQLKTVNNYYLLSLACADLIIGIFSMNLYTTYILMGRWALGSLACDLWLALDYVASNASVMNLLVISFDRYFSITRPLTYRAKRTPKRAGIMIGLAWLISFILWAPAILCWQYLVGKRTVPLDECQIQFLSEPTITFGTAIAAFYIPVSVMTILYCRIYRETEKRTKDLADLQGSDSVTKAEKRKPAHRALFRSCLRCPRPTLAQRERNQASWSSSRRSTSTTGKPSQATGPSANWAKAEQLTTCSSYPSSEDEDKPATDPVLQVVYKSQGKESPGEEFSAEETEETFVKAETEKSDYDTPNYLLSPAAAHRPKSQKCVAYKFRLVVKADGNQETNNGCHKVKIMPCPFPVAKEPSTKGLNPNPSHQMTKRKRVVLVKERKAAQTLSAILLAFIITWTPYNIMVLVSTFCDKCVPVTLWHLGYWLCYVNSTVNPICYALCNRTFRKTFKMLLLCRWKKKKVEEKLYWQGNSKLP
M5 ag: CHRM5 agonism in calcium assay. activation, % at 3 µM. 0.19% of 360,000 active. CHO-K1 hM5 cells, Fluo-8 calcium fluorescence; 0% DMSO wells, 100% maximal acetylcholine response. AID 624037;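 active means activation above the run's mean over test compounds plus 3 SD, cut at about 23% in these data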;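 further: signal is peak over basal fluorescence ratio across the kinetic read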
CHRM4 agonist: CHRM4 agonism in calcium assay. P08173. CHO-K1 hM4/Gqi5, Fluo-8 calcium fluorescence; vehicle 0%, full acetylcholine response 100%. activation, % at 3 µM. 0.14% of 360,000 active;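 active means activation above the run mean over all test wells plus 3 SD, cut at about 32% in these data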;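 further: peak over basal fluorescence ratio per well then scaled between controls; 0% = DMSO wells and 100% = acetylcholine at EC100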
M4 PAM: potentiates acetylcholine response at human M4 receptor. CHO-K1 hM4/Gqi5, Fluo-8 calcium fluorescence, ACh EC20; 0% = ACh EC20, 100% = maximal ACh. AID 624126. activation, % at 3 µM. 0.4% of 360,000 active. P08173;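 active means activation above its plate's cutoff, the mean activation of sample wells plus 3 SD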
M5 PAM: positive allosteric modulators of human muscarinic M5 receptor; P08912; CHO-K1 hM5, Fluo-8 calcium, ACh EC20 PAM; 0% = ACh EC20, 100% = ACh EC100; activation, % at 3 µM; 0.3% of 360,000 active; AID 624038;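 active means activation above the run cutoff, the mean activation of all test compounds plus 3 SD, cut at about 18% in these data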
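Assay system – human M5 receptor in CHO-K1 cells · Read-out – % activation, ACh-normalized · Technique – Fluo-8 calcium fluorescence · Dosing – single-point, 3 µM nominal · Incubation – Fluo-8 loading 80 min at 37 °C plus 30 min room temperature · Repeats – singlicate, one well per test compound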
* marks the source's active call; other numbers are inactive results. The list is not random: actives were taken first. Their share in the collection is about 1.8%.

SMILES | M4 antag | CHRM5 antagonist | M5 ag | CHRM4 agonist | M4 PAM | M5 PAM
COc1ccc(-n2nnnc2C(CCc2ccccc2)N2CCC3(CC2)C(=O)NCN3c2ccccc2)cc1 (stereo unspecified) | 4 | 0 | 2 | 0 | 1 | -2
CN1/C(=C\C=C2C(=O)NC(=O)NC2=O)C(C)(C)c2ccccc21 | 10 | 10 | 14 | 17 | -17 | -18
COc1ccc(C(=O)C2CCCN(Cc3cnc(C)s3)C2)cc1OC (stereo unspecified) | 5 | -3 | -10 | 1 | -11 | -3
COc1ccc(NC2Oc3cc4c(cc3C(c3cc(OC)c(OC)c(OC)c3)C2C)OCO4)cc1 (stereo unspecified) | -15 | -11 | 3 | 1 | 13 | 19*
COC(C)(C)CCCC(C)C/C=C/C(C)=C/C(=O)OC(C)C (stereo unspecified) | -9 | -3 | 1 | 0 | 5 | 0
CC[N+](CC)(CC)CCCOC(=O)C(O)(c1ccccc1)C1CCCCC1 (stereo unspecified) | 99* | 99* | -7 | 0 | -22 | -22
Nc1ccnn1C1CCNCC1 | -5 | 27* | -3 | 0 | -1 | -5
CN1C(=O)N(C)C(=O)C2(Cc3c(ccc4ccccc34)N(C)C2)C1=O | 5 | -3 | -6 | 2 | 7 | 28*
O=[N+]([O-])c1cc([As](=O)(O)O)ccc1O | -18 | -2 | 36* | 0 | 6 | -13
CCCCCCn1c(O)c(C=Nc2c(C)n(C)n(-c3ccccc3)c2=O)c(=O)[nH]c1=O | -8 | 19 | -4 | -1 | 12 | 25*
S=C=Nc1cccc(C2(N3CCCCC3)CCCCC2)c1 | 25 | 27* | -2 | 1 | -15 | -19
Cc1[nH]c2ccc(OC(F)(F)F)cc2c1CCNCc1ccc(Cl)cc1 | 10 | 9 | 3 | 15 | 1 | 2
COc1ccc(CC2C(=O)NC(C)C(=O)N(C)C3C(=O)N(C)C(Cc4ccc(O)c(c4)Oc4ccc(cc4)C3O)C(=O)NC(C)C(=O)NC(C)C(=O)N2C)cc1 (stereo unspecified) | -16 | 4 | 2 | 0 | 3 | -5
CCOC(=O)c1[nH]c2ccc(OC)cc2c1C(SCC(=O)O)c1ccc(C(F)(F)F)cc1 (stereo unspecified) | -3 | 2 | -3 | 0 | -2 | -1
Cc1cc2c(cc1C)NP(=S)(c1ccccc1)N2 | -3 | 5 | -3 | 4 | 0 | -8
COc1ccc(OC)c(C(O)C2CCCCN2)c1 (stereo unspecified) | -2 | -1 | -4 | 0 | -5 | 3
CCCCCCC[n+]1ccc(-c2cc[n+](CCCCCCC)cc2)cc1 | 4 | -3 | -7 | 0 | -7 | -6
COC(=O)C1=C(c2ccc(F)cc2F)C[C@@H]2CC[C@H]1N2C(=O)NCCOc1ccccc1 | -10 | 8 | -5 | 1 | -2 | 8
O=c1[nH]c(=O)n(Cc2ccc(F)cc2)c(O)c1C=NCC1CCCO1 (stereo unspecified) | -10 | -18 | 0 | 1 | 6 | 38*
O=C(c1cccs1)C1CN2CCC1CC2 (stereo unspecified) | -1 | 13 | -7 | 0 | -16 | -13
C=CCn1c(O)c(/C(C)=N/N2CCN(C)CC2)c(=O)[nH]c1=O | -5 | -1 | 1 | 0 | 16 | 2
O=[N+]([O-])c1ccc(-[n+]2c(-c3ccccc3)cc(-c3ccccc3)cc2-c2ccccc2)cc1 | 40* | 13 | -23 | 1 | -10 | -25
O=C1NC(=O)C(=Cc2ccc(N3CCN(C(=O)c4ccccc4)CC3)c([N+](=O)[O-])c2)C(=O)N1 | 48* | 2 | 5 | 41* | 54* | -2
O=[N+]([O-])c1cc(O)c(O)c([N+](=O)[O-])c1 | 5 | 8 | 0 | 1 | 0 | -4
CCc1nn(CC(=O)N2CCC3(CC2)OCCO3)c(=O)c2cc3ccccc3n12 | -12 | -12 | 0 | 5 | 3 | 0
SMILES | M4 antag | CHRM5 antagonist | M5 ag | CHRM4 agonist | M4 PAM | M5 PAM
COP(=O)(OC)C1(O)C(=O)Nc2ccc(Br)cc21 (stereo unspecified) | -8 | -1 | -1 | 4 | 23* | 1
CC1=C(C)CC2(C(=O)NC(=O)NC2=O)C(C)C1 (stereo unspecified) | -12 | 2 | 4 | 1 | 5 | 9
COC(=O)C1=C(c2ccc(C(C)=O)cc2)C[C@@H]2CC[C@H]1N2C(=O)N1CCC(C)CC1 | 3 | 10 | -5 | -1 | 0 | -7
O=C1CCCN1CC#CCN1CCCC1 | 81* | 95* | 103* | 84* | -19 | -15
CC1(C)OC(c2ccccc2)=C/C(=C/C=C2C(=O)NC(=O)NC2=O)O1 | 3 | 14 | 75* | 20 | -8 | -19
COc1ccc2ccccc2c1CNCCc1ccccc1 | 5 | -4 | -4 | 5 | -4 | 18*
COC(=O)C1=C(C)NC(=S)NC1c1ccc(N(CCCl)CCCl)cc1Cl (stereo unspecified) | -6 | -28 | 9 | -1 | 9 | 18*

Screens from PubChem BioAssay.
